According to ChEMBL document CHEMBL4330143, “Maximizing ER-α Degradation Maximizes Activity in a Tamoxifen-Resistant Breast Cancer Model: Identification of GDC-0927” (ACS Med Chem Lett, 2019):
The source made the active and inactive calls. The rule behind the calls is not given here.

Assays:
Rattus norvegicus = assay: In vivo inverse agonist activity at ERalpha in CD-IGS rat assessed as decrease in uterine weight at 10 mg/kg, po for 3 consecutive days measured at 24 hrs post last dose; format: functional, organism-based
Method in brief: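 Rat uterine wet weight assay run in agonist mode, with no ethynyl estradiol added. Oral dosing at 10 mg/kg for 3 days. Uterine weights compared with those of vehicle-treated animals.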

[1] = target: T1, Progesterone receptor (Homo sapiens) (UniProt P06401); assay: Agonist activity at PR-A (unknown origin) by transcriptional reporter assay
T1 sequence (whole entry): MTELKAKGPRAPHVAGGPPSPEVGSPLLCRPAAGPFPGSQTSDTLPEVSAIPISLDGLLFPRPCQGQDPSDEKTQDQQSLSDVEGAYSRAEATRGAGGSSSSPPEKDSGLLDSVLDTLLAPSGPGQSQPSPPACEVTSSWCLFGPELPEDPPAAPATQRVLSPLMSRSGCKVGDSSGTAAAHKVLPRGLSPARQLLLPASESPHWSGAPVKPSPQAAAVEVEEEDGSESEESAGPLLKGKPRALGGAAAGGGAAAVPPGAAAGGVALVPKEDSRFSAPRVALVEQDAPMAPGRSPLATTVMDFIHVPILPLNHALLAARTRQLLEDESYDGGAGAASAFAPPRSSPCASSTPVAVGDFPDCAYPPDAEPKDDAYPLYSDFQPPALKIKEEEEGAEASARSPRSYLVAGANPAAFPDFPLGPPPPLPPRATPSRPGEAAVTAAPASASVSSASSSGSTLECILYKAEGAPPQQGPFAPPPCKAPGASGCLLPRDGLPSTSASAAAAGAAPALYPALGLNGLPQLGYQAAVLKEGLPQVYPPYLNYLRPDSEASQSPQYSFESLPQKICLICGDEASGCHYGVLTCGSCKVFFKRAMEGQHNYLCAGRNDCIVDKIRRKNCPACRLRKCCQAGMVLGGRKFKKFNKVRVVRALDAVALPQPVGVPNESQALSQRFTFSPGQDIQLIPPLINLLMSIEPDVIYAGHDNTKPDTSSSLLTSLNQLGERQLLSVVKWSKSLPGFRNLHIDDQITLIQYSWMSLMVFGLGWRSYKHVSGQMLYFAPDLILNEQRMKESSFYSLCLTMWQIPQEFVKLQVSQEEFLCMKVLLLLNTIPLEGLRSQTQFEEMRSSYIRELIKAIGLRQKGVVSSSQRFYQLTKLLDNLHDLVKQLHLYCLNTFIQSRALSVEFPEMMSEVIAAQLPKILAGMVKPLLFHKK

[2] = target: T2, Glucocorticoid receptor (Homo sapiens) (UniProt P04150); assay: Agonist activity at GR (unknown origin) by transcriptional reporter assay
T2 sequence (whole entry): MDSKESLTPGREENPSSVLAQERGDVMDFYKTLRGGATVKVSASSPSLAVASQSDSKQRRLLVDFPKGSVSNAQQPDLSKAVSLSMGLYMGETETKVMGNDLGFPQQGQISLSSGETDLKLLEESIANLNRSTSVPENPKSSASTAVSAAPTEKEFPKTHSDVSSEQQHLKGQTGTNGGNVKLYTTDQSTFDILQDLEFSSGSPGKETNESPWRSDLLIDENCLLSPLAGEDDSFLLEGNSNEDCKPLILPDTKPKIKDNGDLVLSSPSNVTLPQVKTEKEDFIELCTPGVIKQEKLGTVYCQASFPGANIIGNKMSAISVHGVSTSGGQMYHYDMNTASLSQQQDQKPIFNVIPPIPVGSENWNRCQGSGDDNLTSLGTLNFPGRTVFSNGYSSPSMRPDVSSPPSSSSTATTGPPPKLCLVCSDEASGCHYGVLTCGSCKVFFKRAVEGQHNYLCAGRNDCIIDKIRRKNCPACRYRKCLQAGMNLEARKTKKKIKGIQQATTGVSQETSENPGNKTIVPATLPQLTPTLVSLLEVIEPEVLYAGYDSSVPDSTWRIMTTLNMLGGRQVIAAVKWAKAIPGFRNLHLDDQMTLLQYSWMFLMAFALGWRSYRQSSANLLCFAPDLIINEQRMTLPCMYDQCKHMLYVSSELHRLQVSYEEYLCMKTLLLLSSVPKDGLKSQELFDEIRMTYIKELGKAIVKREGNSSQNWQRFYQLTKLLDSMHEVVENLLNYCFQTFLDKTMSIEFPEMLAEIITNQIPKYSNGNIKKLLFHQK

[3] = target: T2, Glucocorticoid receptor (Homo sapiens); assay: Antagonist activity at GR (unknown origin) by transcriptional reporter assay
[4] = target: T3, Mineralocorticoid receptor (Homo sapiens) (UniProt P08235); assay: Agonist activity at MR (unknown origin) by transcriptional reporter assay
T3 sequence (whole entry): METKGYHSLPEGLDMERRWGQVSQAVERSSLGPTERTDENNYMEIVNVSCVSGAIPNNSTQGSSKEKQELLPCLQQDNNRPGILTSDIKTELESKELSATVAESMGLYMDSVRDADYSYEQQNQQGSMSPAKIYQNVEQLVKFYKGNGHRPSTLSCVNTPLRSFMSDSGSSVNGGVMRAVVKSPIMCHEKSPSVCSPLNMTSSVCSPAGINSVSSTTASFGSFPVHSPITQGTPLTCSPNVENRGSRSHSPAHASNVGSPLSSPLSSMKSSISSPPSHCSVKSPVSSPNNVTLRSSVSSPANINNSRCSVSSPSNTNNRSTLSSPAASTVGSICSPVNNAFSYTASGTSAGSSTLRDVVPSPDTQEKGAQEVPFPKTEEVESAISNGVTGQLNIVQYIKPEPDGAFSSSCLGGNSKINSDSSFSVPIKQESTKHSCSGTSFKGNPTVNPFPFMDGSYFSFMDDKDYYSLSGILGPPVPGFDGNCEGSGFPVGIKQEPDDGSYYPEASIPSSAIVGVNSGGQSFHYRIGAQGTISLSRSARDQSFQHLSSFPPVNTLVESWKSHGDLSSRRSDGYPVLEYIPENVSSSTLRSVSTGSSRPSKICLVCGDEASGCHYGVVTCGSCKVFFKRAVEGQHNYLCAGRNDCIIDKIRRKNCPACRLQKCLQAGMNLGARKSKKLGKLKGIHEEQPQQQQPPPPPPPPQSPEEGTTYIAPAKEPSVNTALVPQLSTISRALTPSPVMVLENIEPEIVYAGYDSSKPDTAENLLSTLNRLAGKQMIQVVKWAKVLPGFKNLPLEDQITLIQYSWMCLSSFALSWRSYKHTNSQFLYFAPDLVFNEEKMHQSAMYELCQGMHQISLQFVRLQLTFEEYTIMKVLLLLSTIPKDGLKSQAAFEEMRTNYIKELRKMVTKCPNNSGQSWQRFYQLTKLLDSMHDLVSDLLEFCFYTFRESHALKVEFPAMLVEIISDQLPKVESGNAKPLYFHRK

[5] = Clearance in rat at 10 mg/kg, po daily for 3 days measured on day 3 post last dose; format: ADME, organism-based; settings: in vivo
Cytochrome P450 2C19 = Cytochrome P450 2C19 (Homo sapiens, UniProt P33261); assay: Competitive inhibition of CYP2C19 (unknown origin); format: ADME
[6] = target: T1, Progesterone receptor (Homo sapiens); assay: Agonist activity at PR-B (unknown origin) by transcriptional reporter assay

Sequence of Cytochrome P450 2C19 (P33261 whole entry): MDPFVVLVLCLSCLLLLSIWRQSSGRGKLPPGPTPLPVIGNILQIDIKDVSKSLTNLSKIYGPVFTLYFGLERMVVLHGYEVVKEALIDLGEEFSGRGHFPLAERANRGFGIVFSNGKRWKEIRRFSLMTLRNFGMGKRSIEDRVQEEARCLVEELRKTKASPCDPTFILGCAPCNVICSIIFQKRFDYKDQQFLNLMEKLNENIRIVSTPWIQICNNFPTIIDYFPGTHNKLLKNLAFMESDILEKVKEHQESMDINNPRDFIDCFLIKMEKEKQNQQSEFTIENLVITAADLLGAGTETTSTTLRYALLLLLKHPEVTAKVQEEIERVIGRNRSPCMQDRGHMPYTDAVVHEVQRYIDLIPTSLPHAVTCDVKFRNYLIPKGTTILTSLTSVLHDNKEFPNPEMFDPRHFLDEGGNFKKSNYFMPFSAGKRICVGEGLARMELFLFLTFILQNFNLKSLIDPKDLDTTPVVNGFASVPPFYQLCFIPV

SMILES: CC1=C(c2cccc(O)c2)[C@H](c2ccc(OCCN3CC(CF)C3)cc2)Oc2ccc(O)cc21
- Activity (Rattus norvegicus): Active
- Activity [1]: inactive
- Activity [2]: inactive
- inhibition [3]: inactive
- Activity [4]: inactive
- CL/F [5]: > 60 mL/min/kg
- IC50 (Cytochrome P450 2C19): > 10 µM
- Activity [6]: inactive
